Source: ChEMBL document CHEMBL1135423, “Acyl-protected hydroxylamines as spin label generators for EPR brain imaging” (J Med Chem, 2002)
Blank lines part the entries; values can stand above or below the compound they belong to.

Experiments:
Format in all cases: ADME, organism-based
[1] = system: Mus musculus; test: Biodistribution of compound (oxidized form) in kidney tissue, animals were sacrificed 60 minutes after dosing, in DMSO solution; details: in vivo, 1 h
Method in brief: (§1)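 In female C3H HenMTV⁻ mice (6-8 weeks, 22-25 g; three per time point), compound was injected ip as 500 µL of 40 mM solution. Animals were killed 10 or 60 min later. Brain, heart, liver, kidney, spleen and blood were removed and each homogenized in ice-cold PBS. Nitroxide (oxidized form) was quantified by EPR signal intensity in the half of each homogenate not treated with ferricyanide.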

[2] = system: Mus musculus; test: Biodistribution of compound (oxidized form) in spleen tissues, animals were sacrificed 60 minutes after dosing, in DMSO solution; details: in vivo, 1 h; method in brief: as §1
[3] = system: Mus musculus; test: Biodistribution of compound (total concentration of both oxidized and reduced forms) in kidney tissues, animals were sacrificed 60 minutes after dosing, in DMSO; details: in vivo, 1 h
Method in brief: (§2)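 Female C3H HenMTV⁻ mice (6-8 weeks old, 22-25 g; three per time point) got one i.p. injection of 500 µL of 40 mM compound. They were euthanized at 10 or 60 min. Organs and blood were excised and homogenized separately in ice-cold PBS. One half of each homogenate received K₃[Fe(CN)₆] (final 1 mM) to oxidize hydroxylamine. Total nitroxide plus hydroxylamine was quantified by EPR signal intensity.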

[4] = system: Mus musculus; test: Biodistribution in mice as total concentration of both oxidized and reduced forms in liver and animals were sacrificed 10 minutes after ip administration in DMSO solution; details: in vivo
Method in brief: (§3)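 Female C3H HenMTV⁻ mice (6-8 weeks old, 22-25 g; three per time point) were given an ip injection of 500 µL of 40 mM compound. They were euthanized at 10 or 60 min. Brain, heart, liver, kidney, spleen and blood were excised and each homogenized in ice-cold PBS. One half of each homogenate received K₃[Fe(CN)₆] (final 1 mM) to oxidize hydroxylamine to nitroxide. Total nitroxide plus hydroxylamine was read from EPR signal intensity.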

[5] = system: Mus musculus; test: Biodistribution of compound (total concentration of both oxidized and reduced forms) in heart tissues, animals were sacrificed 10 minutes after dosing, in DMSO; details: in vivo; method in brief: as §2
[6] = system: Mus musculus; test: Biodistribution in mice, total concentration of both oxidized and reduced forms in brain tissues, animals were sacrificed 60 minutes after dosing, in DMSO; details: in vivo, 1 h; method in brief: as §3
[7] = system: Mus musculus; test: Biodistribution of compound (oxidized form) in blood tissue, animals were sacrificed 10 minutes after dosing, in DMSO solution; details: in vivo; method in brief: as §1
[8] = system: Mus musculus; test: Biodistribution of compound (oxidized form) in kidney tissue, animals were sacrificed 10 minutes after dosing, in DMSO solution; details: in vivo; method in brief: as §1
[9] = system: Mus musculus; test: Biodistribution of compound (total concentration of both oxidized and reduced forms) in blood tissues, animals were sacrificed 60 minutes after dosing, in DMSO; details: in vivo, 1 h; method in brief: as §2
[10] = system: Mus musculus; test: Biodistribution in mice as total concentration of both oxidized and reduced forms in spleen and animals were sacrificed 10 minutes after ip dosing, in DMSO solution; details: in vivo; method in brief: as §3
[11] = system: Mus musculus; test: Biodistribution of compound (oxidized form) in heart tissue, animals were sacrificed 10 minutes after dosing, in DMSO sol.; details: in vivo; method in brief: as §1
[12] = system: Mus musculus; test: Biodistribution of compound (total concentration of both oxidized and reduced forms) in heart tissues, animals were sacrificed 60 minutes after dosing, in DMSO; details: in vivo, 1 h; method in brief: as §2
[13] = system: Mus musculus; test: Biodistribution of compound (oxidized form) in liver tissues, animals were sacrificed 60 minutes after dosing, in DMSO solution; details: in vivo, 1 h; method in brief: as §1
[14] = system: Mus musculus; test: Biodistribution of compound (oxidized form) in heart tissue, animals were sacrificed 60 minutes after dosing, in DMSO solution; details: in vivo, 1 h; method in brief: as §1
[15] = system: Mus musculus; test: Biodistribution of compound (total concentration of both oxidized and reduced forms) in spleen tissues, animals were sacrificed 60 minutes after dosing, in DMSO; details: in vivo, 1 h; method in brief: as §2
[16] = system: Mus musculus; test: Biodistribution in mice as total concentration of both oxidized and reduced forms in blood and animals were sacrificed 10 minutes after ip dosing, in DMSO solution; details: in vivo; method in brief: as §3
[17] = system: Mus musculus; test: Biodistribution in mice as total concentration of both oxidized and reduced forms in kidney and animals were sacrificed 10 minutes after ip dosing, in DMSO solution; details: in vivo; method in brief: as §3
[18] = system: Mus musculus; test: Biodistribution of compound (oxidized form) in blood tissues, animals were sacrificed 60 minutes after dosing, in DMSO solution; details: in vivo, 1 h; method in brief: as §1
[19] = system: Mus musculus; test: Biodistribution of compound (oxidized form) in brain tissue, animals were sacrificed 10 minutes after dosing, in DMSO sol.; details: in vivo; method in brief: as §1
[20] = system: Mus musculus; test: Biodistribution of compound (oxidized form) in liver tissue, animals were sacrificed 10 minutes after dosing, in DMSO sol.; details: in vivo; method in brief: as §1
[21] = system: Mus musculus; test: Biodistribution of compound (oxidized form) in brain tissue, animals were sacrificed 60 minutes after dosing, in DMSO solution; details: in vivo, 1 h; method in brief: as §1
[22] = system: Mus musculus; test: Biodistribution of compound (total concentration of both oxidized and reduced forms) in liver tissues, animals were sacrificed 60 minutes after dosing, in DMSO; details: in vivo, 1 h; method in brief: as §2
[23] = system: Mus musculus; test: Biodistribution of compound (oxidized form) in spleen tissue, animals were sacrificed 10 minutes after dosing, in DMSO solution; details: in vivo; method in brief: as §1
[24] = system: Mus musculus; test: Biodistribution of compound (oxidized form) in brain tissues, animals were sacrificed 10 minutes after dosing, in DMSO solution; details: in vivo; method in brief: as §1
[25] = species on record: Mus musculus; test: Biodistribution of compound (oxidized form) in kidney tissue; details: in vivo; method in brief: as §1
[26] = system: Mus musculus; test: Biodistribution of compound (oxidized form) in kidney tissue, animals were sacrificed 60 minutes after dosing, in DMSO; details: in vivo, 1 h; method in brief: as §1
[27] = system: Mus musculus; test: Biodistribution of compound (total concentration of both oxidized and reduced forms) in brain tissues, animals were sacrificed 60 minutes after dosing, in DMSO; details: in vivo, 1 h; method in brief: as §2
[28] = system: Mus musculus; test: Biodistribution of compound (total concentration of both oxidized and reduced forms) in spleen tissues, animals were sacrificed 60 minutes after dosing in DMSO; details: in vivo, 1 h; method in brief: as §2
[29] = system: Mus musculus; test: Biodistribution of compound (oxidized form) in blood tissues, animals were sacrificed 60 minutes after dosing, in DMSO; details: in vivo, 1 h; method in brief: as §1
[30] = species on record: Mus musculus; test: Biodistribution of compound (total concentration of both oxidized and reduced forms) in heart tissues; details: in vivo; method in brief: as §2
[31] = species on record: Mus musculus; test: Biodistribution of compound (total concentration of both oxidized and reduced forms) in blood; details: in vivo; method in brief: as §2
[32] = system: Mus musculus; test: Biodistribution of compound (oxidized form) in heart tissue, animals were sacrificed 60 minutes after dosing, in DMSO; details: in vivo, 1 h; method in brief: as §1
[33] = system: Mus musculus; test: Biodistribution of compound (oxidized form) in liver tissues, animals were sacrificed 60 minutes after dosing, in DMSO; details: in vivo, 1 h; method in brief: as §1
[34] = species on record: Mus musculus; test: Biodistribution of compound (oxidized form) in spleen tissue; details: in vivo; method in brief: as §1
[35] = species on record: Mus musculus; test: Biodistribution of compound (oxidized form) in heart tissue of mice; details: in vivo; method in brief: as §1
[36] = system: Mus musculus; test: Biodistribution of compound (total concentration of both oxidized and reduced forms) in kidney tissues, animals were sacrificed 60 minutes after dosing in DMSO; details: in vivo, 1 h; method in brief: as §2
[37] = species on record: Mus musculus; test: Biodistribution of compound (total concentration of both oxidized and reduced forms) in brain tissues; details: in vivo; method in brief: as §2
[38] = species on record: Mus musculus; test: Biodistribution of compound (oxidized form) in brain tissue of mice; details: in vivo; method in brief: as §1
[39] = system: Mus musculus; test: Biodistribution of compound (oxidized form) in spleen tissues, animals were sacrificed 60 minutes after dosing, in DMSO; details: in vivo, 1 h; method in brief: as §1
[40] = species on record: Mus musculus; test: Biodistribution of compound (oxidized form) in liver tissue; details: in vivo; method in brief: as §1
[41] = species on record: Mus musculus; test: Biodistribution of compound (total concentration of both oxidized and reduced forms) in kidney; details: in vivo; method in brief: as §2
[42] = system: Mus musculus; test: Biodistribution of compound (oxidized form) in brain tissue, animals were sacrificed 60 minutes after dosing, in DMSO; details: in vivo, 1 h; method in brief: as §1
[43] = species on record: Mus musculus; test: Biodistribution of compound (oxidized form) in blood tissue; details: in vivo; method in brief: as §1
[44] = species on record: Mus musculus; test: Biodistribution of compound (total concentration of both oxidized and reduced forms) in liver; details: in vivo; method in brief: as §2
[45] = species on record: Mus musculus; test: Biodistribution of compound (total concentration of both oxidized and reduced forms) in spleen; details: in vivo; method in brief: as §2

Biodistribution [1]: 0 nM (g of tissue)-1
Biodistribution [2]: 0 nM (g of tissue)-1
Biodistribution [3]: 25 nM (g of tissue)-1
Biodistribution [4]: 50 nM (g of tissue)-1
Biodistribution [5]: 100 nM (g of tissue)-1
Biodistribution [6]: 25 nM (g of tissue)-1
Biodistribution [7]: 0 nM (g of tissue)-1
Biodistribution [8]: 0 nM (g of tissue)-1
Biodistribution [9]: 25 nM (g of tissue)-1
Biodistribution [10]: 100 nM (g of tissue)-1
Biodistribution [11]: 0 nM (g of tissue)-1
Biodistribution [12]: 25 nM (g of tissue)-1
Biodistribution [13]: 0 nM (g of tissue)-1
Biodistribution [14]: 0 nM (g of tissue)-1
Biodistribution [15]: 25 nM (g of tissue)-1
Biodistribution [16]: 100 nM (g of tissue)-1
Biodistribution [17]: 400 nM (g of tissue)-1
Biodistribution [18]: 0 nM (g of tissue)-1
Biodistribution [19]: 2 nM (g of tissue)-1
Biodistribution [20]: 0 nM (g of tissue)-1
Biodistribution [21]: 5 nM (g of tissue)-1
Biodistribution [22]: 30 nM (g of tissue)-1
Biodistribution [23]: 0 nM (g of tissue)-1
Biodistribution [24]: 0 nM (g of tissue)-1
Structure (SMILES): COC(=O)C1CC(C)(C)N(OC(C)=O)C1(C)C (stereo not drawn)

Biodistribution [25]: 50 nM (g of tissue)-1
Biodistribution [26]: 40 nM (g of tissue)-1
Biodistribution [27]: 0 nM (g of tissue)-1
Biodistribution [28]: 150 nM (g of tissue)-1
Biodistribution [29]: 20 nM (g of tissue)-1
Biodistribution [9]: 400 nM (g of tissue)-1
Biodistribution [30]: 250 nM (g of tissue)-1
Biodistribution [12]: 250 nM (g of tissue)-1
Biodistribution [31]: 750 nM (g of tissue)-1
Biodistribution [32]: 5 nM (g of tissue)-1
Biodistribution [33]: 20 nM (g of tissue)-1
Biodistribution [34]: 40 nM (g of tissue)-1
Biodistribution [35]: 10 nM (g of tissue)-1
Biodistribution [36]: 2500 nM (g of tissue)-1
Biodistribution [37]: 0 nM (g of tissue)-1
Biodistribution [38]: 0 nM (g of tissue)-1
Biodistribution [39]: 20 nM (g of tissue)-1
Biodistribution [40]: 100 nM (g of tissue)-1
Biodistribution [41]: 2500 nM (g of tissue)-1
Biodistribution [22]: 250 nM (g of tissue)-1
Biodistribution [42]: 0 nM (g of tissue)-1
Biodistribution [43]: 50 nM (g of tissue)-1
Biodistribution [44]: 250 nM (g of tissue)-1
Biodistribution [45]: 750 nM (g of tissue)-1
Structure (SMILES): CC(=O)OCOC(=O)C1CC(C)(C)N(OC(C)=O)C1(C)C (stereo not drawn)
